From ChEMBL document CHEMBL5143728, “Next-Generation Diprovocims with Potent Human and Murine TLR1/TLR2 Agonist Activity That Activate the Innate and Adaptive Immune Response” (J Med Chem, 2022)

Key:
[1] = biological target: Toll-like receptor 1/2 (Mus musculus) (UniProt Q9QUN7+Q9EPQ1); assay: Agonist activity at TLR1/TLR2 in wild type C57BL/6J mouse macrophages assessed as stimulation of TNF alpha release measured for 4 hrs by ELISA based assay relative to diprovocim-1; format: cell-based; design: Activity: concentration or dose not given beside the values; conditions: Macrophage, filed as agonist
Method in brief: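 Thioglycolate-elicited peritoneal macrophages from wild type C57BL/6J mice, harvested by PBS lavage 4 d after i.p. 4% thioglycolate. Cultured in DMEM/10% FBS at 37 °C, 5% CO2, seeded at 1 × 10⁵ cells/well and exposed to graded compound concentrations for 4 h, with final DMSO ≤0.5% held constant. LPS served as positive control. Supernatant mouse TNF-α was read by ELISA. EC50 from duplicate means.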

Toll-like receptor 1/2 = Toll-like receptor 1/2 (Homo sapiens, UniProt O60603+Q15399); assay: Agonist activity at TLR1/TLR2 in human THP-1 derived macrophages assessed as stimulation of TNF alpha release measured for 4 hrs by ELISA based assay relative to diprovocim-1; format: cell-based; design: Activity: concentration or dose not given beside the values
Method in brief: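 THP-1 cells differentiated with 100 nM PMA in RPMI/10% FBS for 24 h, washed, then rested 24 h in fresh medium. Seeded at 0.5 × 10⁵ cells/well and exposed to graded compound concentrations for 4 h, with final DMSO held at 0.1%. LPS served as positive control and DMSO as negative control. Supernatant human TNF-α was read by ELISA. EC50 from duplicate means.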

Row | Structure (SMILES) | Activity [1] | Activity (Toll-like receptor 1/2; filed as agonist) | Activity (Toll-like receptor 1/2)
1 | O=C(COCc1ccccc1)OCCCCCCCCCCCCNC(=O)[C@@H]1CN(C(=O)c2ccc(C(=O)N3C[C@@H](C(=O)N[C@H]4C[C@@H]4c4ccccc4)[C@H](C(=O)N[C@H]4C[C@@H]4c4ccccc4)C3)cc2)C[C@H]1C(=O)N[C@H]1C[C@@H]1c1ccccc1 | 220% | 130% | 
2 | CC(C)(C)OC(=O)NC1(C(=O)OCCCCCCCCCCCCNC(=O)[C@@H]2CN(C(=O)c3ccc(C(=O)N4C[C@@H](C(=O)N[C@H]5C[C@@H]5c5ccccc5)[C@H](C(=O)N[C@H]5C[C@@H]5c5ccccc5)C4)cc3)C[C@H]2C(=O)N[C@H]2C[C@@H]2c2ccccc2)CC1 | 220% | 100% | 
3 | O=C(CNC(=O)OCc1ccccc1)OCCCCCCCCCCCCNC(=O)[C@@H]1CN(C(=O)c2ccc(C(=O)N3C[C@@H](C(=O)N[C@H]4C[C@@H]4c4ccccc4)[C@H](C(=O)N[C@H]4C[C@@H]4c4ccccc4)C3)cc2)C[C@H]1C(=O)N[C@H]1C[C@@H]1c1ccccc1 | 410% | 100% | 
4 | CC(C)(C)OC(=O)NCCOCCCCCCCCCCCCNC(=O)[C@@H]1CN(C(=O)c2ccc(C(=O)N3C[C@@H](C(=O)N[C@H]4C[C@@H]4c4ccccc4)[C@H](C(=O)N[C@H]4C[C@@H]4c4ccccc4)C3)cc2)C[C@H]1C(=O)N[C@H]1C[C@@H]1c1ccccc1 | 220% | 100% | 
5 | O=C(NCCCCCCCCc1ccc(O)cc1)[C@@H]1CN(C(=O)c2ccc(C(=O)N3C[C@@H](C(=O)N[C@H]4C[C@@H]4c4ccccc4)[C@H](C(=O)N[C@H]4C[C@@H]4c4ccccc4)C3)cc2)C[C@H]1C(=O)N[C@H]1C[C@@H]1c1ccccc1 | 380% | 90% | 
6 | CN(C)CC(=O)OCCCCCCCCCCCCNC(=O)[C@@H]1CN(C(=O)c2ccc(C(=O)N3C[C@@H](C(=O)N[C@H]4C[C@@H]4c4ccccc4)[C@H](C(=O)N[C@H]4C[C@@H]4c4ccccc4)C3)cc2)C[C@H]1C(=O)N[C@H]1C[C@@H]1c1ccccc1 | 140% | 100% | 
7 | CC(C)(C)OC(=O)N[C@@H](Cc1ccccc1)C(=O)OCCCCCCCCCCCCNC(=O)[C@@H]1CN(C(=O)c2ccc(C(=O)N3C[C@@H](C(=O)N[C@H]4C[C@@H]4c4ccccc4)[C@H](C(=O)N[C@H]4C[C@@H]4c4ccccc4)C3)cc2)C[C@H]1C(=O)N[C@H]1C[C@@H]1c1ccccc1 | 220% | 100% | 
8 | CC(C)(C)OC(=O)N[C@@H](CSCc1ccccc1)C(=O)OCCCCCCCCCCCCNC(=O)[C@@H]1CN(C(=O)c2ccc(C(=O)N3C[C@@H](C(=O)N[C@H]4C[C@@H]4c4ccccc4)[C@H](C(=O)N[C@H]4C[C@@H]4c4ccccc4)C3)cc2)C[C@H]1C(=O)N[C@H]1C[C@@H]1c1ccccc1 | 200% | 100% | 

The next lines start with the values.

Row | Activity [1] | Activity (Toll-like receptor 1/2; filed as agonist) | Activity (Toll-like receptor 1/2) | Structure (SMILES)
9 | 110% | 110% |  | CC(C)(C)C(=O)NCC(=O)OCCCCCCCCCCCCNC(=O)[C@@H]1CN(C(=O)c2ccc(C(=O)N3C[C@@H](C(=O)N[C@H]4C[C@@H]4c4ccccc4)[C@H](C(=O)N[C@H]4C[C@@H]4c4ccccc4)C3)cc2)C[C@H]1C(=O)N[C@H]1C[C@@H]1c1ccccc1
10 | 200% | 110% |  | C[C@@H](NC(=O)OC(C)(C)C)C(=O)OCCCCCCCCCCCCNC(=O)[C@@H]1CN(C(=O)c2ccc(C(=O)N3C[C@@H](C(=O)N[C@H]4C[C@@H]4c4ccccc4)[C@H](C(=O)N[C@H]4C[C@@H]4c4ccccc4)C3)cc2)C[C@H]1C(=O)N[C@H]1C[C@@H]1c1ccccc1
11 | 140% | 90% |  | CC(=O)OCCCCCCCCCCCCNC(=O)[C@@H]1CN(C(=O)c2ccc(C(=O)N3C[C@@H](C(=O)N[C@H]4C[C@@H]4c4ccccc4)[C@H](C(=O)N[C@H]4C[C@@H]4c4ccccc4)C3)cc2)C[C@H]1C(=O)N[C@H]1C[C@@H]1c1ccccc1
12 | 150% |  | < 50% | CC(C)(C)Oc1ccc(C(=O)OCCCCCCCCCCCCNC(=O)[C@@H]2CN(C(=O)c3ccc(C(=O)N4C[C@@H](C(=O)N[C@H]5C[C@@H]5c5ccccc5)[C@H](C(=O)N[C@H]5C[C@@H]5c5ccccc5)C4)cc3)C[C@H]2C(=O)N[C@H]2C[C@@H]2c2ccccc2)cc1
